The record followed here is ChEMBL document CHEMBL4414562, “Discovery of the First in Vivo Active Inhibitors of the Soluble Epoxide Hydrolase Phosphatase Domain” (J Med Chem, 2019).

Each structure is given as a SMILES string. Calls of active or inactive are those of the source. The calls are words filed in the database; no cut-off is given here. A value given as a limit tells only on which side of the number the result lay.

The nature of assay [1]: Inhibition of hexa-His-tagged human soluble epoxide hydrolase N-terminal phosphatase domain expressed in Escherichia coli BL21(DE3) pre-incubated for 30 mins before FDP substrate addition by fluorescence based assay.
Assay [2] deals with T1, Bifunctional epoxide hydrolase 2 (Homo sapiens, UniProt P34913).
T1 sequence (P34913 whole entry): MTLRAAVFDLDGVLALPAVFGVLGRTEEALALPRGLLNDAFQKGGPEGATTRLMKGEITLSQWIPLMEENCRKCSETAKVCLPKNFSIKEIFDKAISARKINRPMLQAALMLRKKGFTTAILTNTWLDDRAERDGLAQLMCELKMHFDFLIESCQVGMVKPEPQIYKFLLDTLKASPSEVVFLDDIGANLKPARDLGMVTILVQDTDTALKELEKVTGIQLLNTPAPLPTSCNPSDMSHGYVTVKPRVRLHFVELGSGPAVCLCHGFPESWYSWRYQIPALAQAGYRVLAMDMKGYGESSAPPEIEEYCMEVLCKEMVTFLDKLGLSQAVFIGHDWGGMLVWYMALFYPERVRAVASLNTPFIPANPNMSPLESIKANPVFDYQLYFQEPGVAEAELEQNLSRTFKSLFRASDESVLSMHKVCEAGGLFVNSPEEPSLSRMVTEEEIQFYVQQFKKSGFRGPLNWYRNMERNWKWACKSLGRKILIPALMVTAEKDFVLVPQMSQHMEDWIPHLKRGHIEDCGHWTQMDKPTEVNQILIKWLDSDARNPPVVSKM
The experiment in a line: Inhibition of hexa-His-tagged human soluble epoxide hydrolase C-terminal hydrolase domain expressed in Escherichia coli BL21(DE3) pre-incubated for 30 mins before PHOME substrate addition by fluorescence based assay.

Assay [3] has as its target T1, Bifunctional epoxide hydrolase 2. The experiment in a line: Inhibition of hydrolase activity of full length human soluble epoxide hydrolase pre-incubated for 30 mins before PHOME substrate addition by fluorescence based assay. The gist of the method: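 Hydrolase assay with 0.1 μM full-length enzyme in Bis-Tris pH 7 containing 0.1 mg/mL BSA and 0.01% Triton X-100. Reaction started with PHOME (50 μM final). Triplicates.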

The target is the same in assay [4]. The experiment in a line: Inhibition of phosphatase activity of full length human soluble epoxide hydrolase pre-incubated for 30 mins before FDP substrate addition by fluorescence based assay.
For assay [5], the species on record is Homo sapiens.
For assay [6], the species on record is Homo sapiens. The experiment in a line: Induction of stabilization of hexa-His-tagged human soluble epoxide hydrolase N-terminal phosphatase domain expressed in Escherichia coli BL21(DE3) at 50 uM by differential scanning fluorimetry.
In assay [7] the target is T2, Bifunctional epoxide hydrolase 2 (Homo sapiens) (UniProt P34913).
T2 sequence (whole entry): T1 sequence (P34913 whole entry)
Description: Induction of stabilization of hexa-His-tagged human soluble epoxide hydrolase C-terminal hydrolase domain expressed in Escherichia coli BL21(DE3) at 50 uM by differential scanning fluorimetry. (Differential scanning fluorimetry follows unfolding on heating by fluorescence.)

As usually defined, the IC50 is the midpoint of a concentration-inhibition curve. Low readings indicate higher potency, high ones lower potency. In turn, `N#Cc1cccc(-c2oc(CCCC(=O)O)nc2-c2ccc(Cl)c(Cl)c2)c1` registered an IC50 in assay [1] of 120 nM.

Take `O=C(O)c1ccccc1-c1nc(-c2ccc(Cl)c(Cl)c2)c(-c2ccccc2)o1`: half-maximal inhibition in assay [1] (IC50) was put at 15000 nM.

For the molecule `O=C(O)CCCc1nc(-c2ccc(Cl)c(Cl)c2)c(-c2cccc(C(F)(F)F)c2)o1`, the IC50 in assay [1] turned out to be 410 nM.

In general, ΔTm refers to the shift of the melting midpoint relative to a reference. As for `CC(=O)N[C@@H](CSC/C=C(\C)CC/C=C(\C)CCC=C(C)C)C(=O)O`, the IC50 is 550 nM in assay [1], more than 300000 nM in assay [2], more than 300000 nM in assay [3] and 2040 nM in assay [4]. Besides, the ΔTm in assay [5] was found to be 3.4 °C.

Regarding `O=C(O)/C=C/c1nc(-c2ccc(Cl)c(Cl)c2)c(-c2ccccc2)o1`, the IC50 in assay [1] came to 510 nM.

`O=C(O)CCc1nc(-c2ccc(Cl)cc2Cl)c(-c2ccccc2)o1`: the IC50 in assay [1] amounted to 17000 nM.

Take `N#Cc1ccc(-c2nc(CCC(=O)O)oc2-c2ccccc2)cc1`: in assay [1], inhibition was half-maximal at 44000 nM (IC50).

In the case of `O=C(O)c1ccc(-c2nc(-c3ccc(Cl)c(Cl)c3)c(-c3ccccc3)o2)cc1`, the IC50 in assay [1] is 12000 nM.

For the molecule `O=C(O)CCCc1nc(-c2ccc(Cl)c(Cl)c2)c(-c2ccncc2)o1`, the half-maximal inhibitory concentration (IC50) in assay [1] was found to be 20000 nM.

On to `O=C(O)CCCc1nc(-c2ccc(Cl)c(Cl)c2)co1`, for which the IC50 in assay [1] was more than 50000 nM.

As for `C#Cc1cccc(-c2oc(CCCC(=O)O)nc2-c2ccc(Cl)c(Cl)c2)c1`, in assay [1], the midpoint of inhibition, the IC50, lay at 140 nM.

In assay [1], `O=C(O)CCCc1nc(-c2ccc(Cl)c(Cl)c2)c(-c2cccc(F)c2)o1` gave an IC50 of 120 nM.

The molecule `O=C(O)CCCc1nc(-c2ccc(Cl)c(Cl)c2)c(-c2cccc(Cl)c2)o1` came in with an IC50 in assay [1] of 230 nM.

As for `O=C(O)CCc1nc(-c2ccccc2F)c(-c2ccccc2)o1`, the IC50 in assay [1] was 40000 nM.

With `O=C(Nc1ccc(I)cc1)NC1CCCCC1`, the outcome in assay [6] was inactive. The result in assay [7] was Active.

In assay [1], `O=C(O)c1cccc(-c2nc(-c3ccc(Cl)c(Cl)c3)c(-c3ccccc3)o2)c1` came in with a half-maximal inhibitory concentration (IC50) of 150 nM.

In assay [1], `O=C(O)CCCc1nc(-c2ccc(Cl)c(Cl)c2)c(Br)o1` showed an IC50 of 3000 nM.

Molecule `O=C(O)CCc1nc(-c2ccccc2Cl)c(-c2ccccc2)o1` gave an IC50 in assay [1] of 33000 nM.

In turn, `O=C(O)CCc1nc(-c2cc(Cl)cc(Cl)c2)c(-c2ccccc2)o1` yielded an IC50 in assay [1] of 9000 nM.

In assay [1], `O=C(O)CCCc1nc(-c2ccc(Cl)c(Cl)c2)c(-c2cc(F)ccc2F)o1` gave an IC50 of 280 nM.

Molecule `O=C(O)CCc1nc(-c2ccc(Cl)c(C(F)(F)F)c2)c(-c2ccccc2)o1` had an IC50 in assay [1] of 2000 nM.

As for `O=C(O)CCc1nc(-c2ccc(C(F)(F)F)cc2)c(-c2ccccc2)o1`, the 50% inhibitory concentration (IC50) in assay [1] turned out to be 33000 nM.

As to `O=c1c2ccccc2[se]n1-c1ccccc1` [EBSELEN], the IC50 was found to be 290 nM in assay [1], 110 nM in assay [2], 300 nM in assay [3] and 420 nM in assay [4].

Regarding `COc1ccc(-c2nc(CCC(=O)O)oc2-c2ccccc2)cc1`, 18000 nM corresponded to half-maximal inhibition in assay [1] (IC50).

In assay [1], `N#Cc1cccc(-c2nc(CCC(=O)O)oc2-c2ccccc2)c1` gave an IC50 of 10000 nM.

On to `COc1cccc(-c2oc(CCCC(=O)O)nc2-c2ccc(Cl)c(Cl)c2)c1`, for which, in assay [1], 310 nM corresponded to half-maximal inhibition (IC50).

As to `O=C(O)CCc1nc(-c2ccc(F)cc2)c(-c2ccccc2)o1`, it took 9000 nM to reach half-maximal inhibition in assay [1] (IC50).

In turn, `O=C(O)CCc1nc(-c2cccc(F)c2)c(-c2ccccc2)o1` gave an IC50 in assay [1] of 7000 nM.

`O=C(O)CCc1nc(-c2ccc(Cl)c(Cl)c2)c(-c2ccccc2)o1` yielded an IC50 in assay [1] of 120 nM.

On to `O=C(O)CCCc1nc(-c2ccc(Cl)c(Cl)c2)c(-c2cccnc2)o1`, for which the IC50 in assay [1] was found to be 4000 nM.

The molecule `Cc1cccc(-c2oc(CCCC(=O)O)nc2-c2ccc(Cl)c(Cl)c2)c1` registered an IC50 in assay [1] of 310 nM.

Turning to `O=C(O)CCc1nc(-c2ccc(Cl)cc2)c(-c2ccccc2)o1`, the half-maximal inhibitory concentration (IC50) in assay [1] amounted to 3000 nM.

Take `O=C(O)CCCc1nc(-c2ccc(Cl)c(Cl)c2)c(-c2ccccc2F)o1`: in assay [1], the IC50 was determined as 310 nM.
